According to ChEMBL document CHEMBL5303300, “EUbOPEN Chemogenomics Library - Multiplex” (2023):
Values joined by “and” are separate entries in the source; they are usually repeats but may differ in a detail not shown here. Identical values can stand only once.

How the values were obtained:
[1] = system: Fibroblast; test: Multiplex assay against human fibroblast; assay type: toxicity, cell-based; conditions: number of replicates 2
Summary of the method: (§1)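 On a CQ1 microscope at 37°C and 5% CO2, live cells were imaged after compound addition. They had been stained at seeding with Hoechst33342, BioTracker Green Microtubule Cytoskeleton Dye, MitoTracker Red and Annexin V Alexa Fluor 680. CellPathfinder machine-learning gating assigned cells to Hoechst high-intensity objects or normal cells, normal cells to healthy, pyknosed or fragmented nuclei, and pyknosed cells to mitotic or apoptotic. Tubulin, mitochondrial-mass and membrane-permeability phenotypes are per cents of healthy-nucleus cells.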

[2] = system: HEK-293T; test: Multiplex assay against HEK293T; assay type: toxicity, cell-based; conditions: human, number of replicates 2; summary of the method: as §1
[3] = 12 h, 1 µM, compound concentration 1 uM
[4] = 12 h, 10 µM, compound concentration 10 uM
[5] = 24 h, 1 µM, compound concentration 1 uM
[6] = 24 h, 10 µM, compound concentration 10 uM
[7] = 48 h, 1 µM, compound concentration 1 uM
[8] = 48 h, 10 µM, compound concentration 10 uM

CN(C)C/C=C/C(=O)Nc1ccc(C(=O)Nc2cccc(Nc3ncc(Cl)c(-c4c[nH]c5ccccc45)n3)c2)cc1
Population Apoptotic (%) [1, 3]: 47% and 41%
Population Fragmented Nuclei (%) [1, 3]: 6% and 9%
Population Healthy Nuclei (%) [1, 3]: 61% and 63%
Population Hoechst High Intensity Objects (%) [1, 3]: 0%
Population Membrane Permeable-Phenotype (%) [1, 3]: 6%
Population Mitochondria Different-Phenotype (%) [1, 3]: 9% and 8%
Population Mitotic Cells (%) [1, 3]: 52% and 58%
Population Normal (%) [1, 3]: 99%
Population Pyknosed Nuclei (%) [1, 3]: 32% and 26%
Population Tubulin-Different-Phenotype (%) [1, 3]: 29% and 25%
Total Cell Count [1, 3]: 144 and 155
Population Apoptotic (%) [1, 4]: 50% and 66%
Population Fragmented Nuclei (%) [1, 4]: 21% and 12%
Population Healthy Nuclei (%) [1, 4]: 41% and 42%
Population Hoechst High Intensity Objects (%) [1, 4]: 0%
Population Membrane Permeable-Phenotype (%) [1, 4]: 21% and 22%
Population Mitochondria Different-Phenotype (%) [1, 4]: 10% and 4%
Population Mitotic Cells (%) [1, 4]: 50% and 33%
Population Normal (%) [1, 4]: 99%
Population Pyknosed Nuclei (%) [1, 4]: 36% and 44%
Population Tubulin-Different-Phenotype (%) [1, 4]: 77% and 63%
Total Cell Count [1, 4]: 180 and 169
Population Apoptotic (%) [1, 5]: 62% and 51%
Population Fragmented Nuclei (%) [1, 5]: 12% and 10%
Population Healthy Nuclei (%) [1, 5]: 54% and 55%
Population Hoechst High Intensity Objects (%) [1, 5]: 0%
Population Membrane Permeable-Phenotype (%) [1, 5]: 13% and 5%
Population Mitochondria Different-Phenotype (%) [1, 5]: 12% and 11%
Population Mitotic Cells (%) [1, 5]: 37% and 48%
Population Normal (%) [1, 5]: 100%
Population Pyknosed Nuclei (%) [1, 5]: 32% and 35%
Population Tubulin-Different-Phenotype (%) [1, 5]: 37% and 33%
Total Cell Count [1, 5]: 132 and 140
Population Apoptotic (%) [1, 6]: 79% and 84%
Population Fragmented Nuclei (%) [1, 6]: 12% and 22%
Population Healthy Nuclei (%) [1, 6]: 31%
Population Hoechst High Intensity Objects (%) [1, 6]: 1% and 0%
Population Membrane Permeable-Phenotype (%) [1, 6]: 23% and 16%
Population Mitotic Cells (%) [1, 6]: 20% and 15%
Population Normal (%) [1, 6]: 98% and 99%
Population Pyknosed Nuclei (%) [1, 6]: 55% and 46%
Population Tubulin-Different-Phenotype (%) [1, 6]: 50% and 74%
Total Cell Count [1, 6]: 167 and 178
Population Apoptotic (%) [1, 7]: 72% and 74%
Population Fragmented Nuclei (%) [1, 7]: 15%
Population Healthy Nuclei (%) [1, 7]: 55% and 50%
Population Hoechst High Intensity Objects (%) [1, 7]: 0%
Population Membrane Permeable-Phenotype (%) [1, 7]: 11% and 5%
Population Mitochondria Different-Phenotype (%) [1, 7]: 7% and 8%
Population Mitotic Cells (%) [1, 7]: 27% and 25%
Population Normal (%) [1, 7]: 100%
Population Pyknosed Nuclei (%) [1, 7]: 29% and 34%
Population Tubulin-Different-Phenotype (%) [1, 7]: 39% and 26%
Total Cell Count [1, 7]: 124 and 149
Population Apoptotic (%) [1, 8]: 93%
Population Fragmented Nuclei (%) [1, 8]: 32% and 24%
Population Healthy Nuclei (%) [1, 8]: 20% and 19%
Population Hoechst High Intensity Objects (%) [1, 8]: 2% and 0%
Population Membrane Permeable-Phenotype (%) [1, 8]: 25% and 18%
Population Mitochondria Different-Phenotype (%) [1, 8]: 6% and 5%
Population Mitotic Cells (%) [1, 8]: 6%
Population Normal (%) [1, 8]: 97% and 99%
Population Pyknosed Nuclei (%) [1, 8]: 46% and 56%
Population Tubulin-Different-Phenotype (%) [1, 8]: 65% and 68%
Total Cell Count [1, 8]: 220 and 196
Population Apoptotic (%) [2, 3]: 42% and 60%
Population Fragmented Nuclei (%) [2, 3]: 2% and 4%
Population Healthy Nuclei (%) [2, 3]: 51% and 52%
Population Hoechst High Intensity Objects (%) [2, 3]: 23% and 21%
Population Membrane Permeable-Phenotype (%) [2, 3]: 9% and 14%
Population Mitochondria Different-Phenotype (%) [2, 3]: 37% and 41%
Population Mitotic Cells (%) [2, 3]: 57% and 40%
Population Normal (%) [2, 3]: 76% and 78%
Population Pyknosed Nuclei (%) [2, 3]: 46% and 43%
Population Tubulin-Different-Phenotype (%) [2, 3]: 89% and 83%
Total Cell Count [2, 3]: 442 and 379
Population Apoptotic (%) [2, 4]: 52% and 73%
Population Fragmented Nuclei (%) [2, 4]: 3% and 2%
Population Healthy Nuclei (%) [2, 4]: 61% and 57%
Population Hoechst High Intensity Objects (%) [2, 4]: 17% and 19%
Population Membrane Permeable-Phenotype (%) [2, 4]: 10% and 5%
Population Mitochondria Different-Phenotype (%) [2, 4]: 26% and 31%
Population Mitotic Cells (%) [2, 4]: 47% and 26%
Population Normal (%) [2, 4]: 82% and 80%
Population Pyknosed Nuclei (%) [2, 4]: 35% and 40%
Population Tubulin-Different-Phenotype (%) [2, 4]: 91% and 95%
Total Cell Count [2, 4]: 459 and 452
Population Apoptotic (%) [2, 5]: 61% and 75%
Population Fragmented Nuclei (%) [2, 5]: 4% and 5%
Population Healthy Nuclei (%) [2, 5]: 43% and 50%
Population Hoechst High Intensity Objects (%) [2, 5]: 24% and 23%
Population Membrane Permeable-Phenotype (%) [2, 5]: 10% and 5%
Population Mitochondria Different-Phenotype (%) [2, 5]: 44% and 45%
